STEP block: STEP phosphatase inhibitors, primary screen, biochemical, fluorescence intensity, uHTS; Tyrosine-protein phosphatase non-receptor type 5 (Homo sapiens), P54829; recombinant STEP, OMFP fluorogenic substrate; inhibition, % at 20 µM; 0.25% of 360,000 active;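 active = inhibition at 20 µM, scaled per plate between control wells, above about 37%, limit read from the data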;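 also: 0% = DMSO with enzyme and substrate and 100% = substrate only without enzyme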
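System: STEP (striatal-enriched tyrosine phosphatase) enzyme, cell-free; medium: Bis-Tris pH 6.0 buffer with DTT, detergent; dosing: 20 µM, 1% DMSO; times: reaction 20 min, ambient temperature; detection: fluorescence, 480/540 nm; read-out basis: normalized % inhibition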
Scp1 inh: Scp-1 phosphatase inhibitors, primary screen, biochemical, colorimetric, uHTS; Carboxy-terminal domain RNA polymerase II polypeptide A small phosphatase 1 (Homo …; Recombinant Scp1, phosphopeptide, malachite green phosphate absorbance; inhibition, % at 20 µM; 0.88% of 340,000 active; AID 493091, 2011;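 active = inhibition above about 50% at 20 µM, limit read from the data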;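 also: plate controls were DMSO wells with enzyme for no effect and wells lacking enzyme for full effect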
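assay system = SCP-1 phosphatase catalytic domain, residues 76-261 | buffer or medium = 50 mM Tris acetate pH 5.5, 0.005% Tween-20, 10 mM MgCl2 | incubation = enzyme reaction 45 min at room temperature, colour 5 min, stabilisation 30 min | signal = Phosphate-binding colour reagent, absorbance read at 630 nm | measure = % inhibition at 20 µM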
SUMO1 PPI mod: modulators of SUMO1 protein-protein interactions, primary screen, biochemical, uHTS; Small ubiquitin-related modifier 1 (Homo sapiens), P63165; SUMO1 binding to a labelled peptide, TR-FRET, 1 h; inhibition, % at 20 µM; 0.33% of 360,000 active; in the data active = inhibition above about 37%
DNMT1 inh: human DNMT1 methyltransferase inhibitors, primary screen, biochemical, molecular beacon, fluorescence, HinP1I cleavage, uHTS | inhibition (reported as % activation of signal), % at 10 µM | 0.83% of 360,000 active; in the data active = inhibition above about 50%
Target sequence (P26358 504-1616 limits assumed): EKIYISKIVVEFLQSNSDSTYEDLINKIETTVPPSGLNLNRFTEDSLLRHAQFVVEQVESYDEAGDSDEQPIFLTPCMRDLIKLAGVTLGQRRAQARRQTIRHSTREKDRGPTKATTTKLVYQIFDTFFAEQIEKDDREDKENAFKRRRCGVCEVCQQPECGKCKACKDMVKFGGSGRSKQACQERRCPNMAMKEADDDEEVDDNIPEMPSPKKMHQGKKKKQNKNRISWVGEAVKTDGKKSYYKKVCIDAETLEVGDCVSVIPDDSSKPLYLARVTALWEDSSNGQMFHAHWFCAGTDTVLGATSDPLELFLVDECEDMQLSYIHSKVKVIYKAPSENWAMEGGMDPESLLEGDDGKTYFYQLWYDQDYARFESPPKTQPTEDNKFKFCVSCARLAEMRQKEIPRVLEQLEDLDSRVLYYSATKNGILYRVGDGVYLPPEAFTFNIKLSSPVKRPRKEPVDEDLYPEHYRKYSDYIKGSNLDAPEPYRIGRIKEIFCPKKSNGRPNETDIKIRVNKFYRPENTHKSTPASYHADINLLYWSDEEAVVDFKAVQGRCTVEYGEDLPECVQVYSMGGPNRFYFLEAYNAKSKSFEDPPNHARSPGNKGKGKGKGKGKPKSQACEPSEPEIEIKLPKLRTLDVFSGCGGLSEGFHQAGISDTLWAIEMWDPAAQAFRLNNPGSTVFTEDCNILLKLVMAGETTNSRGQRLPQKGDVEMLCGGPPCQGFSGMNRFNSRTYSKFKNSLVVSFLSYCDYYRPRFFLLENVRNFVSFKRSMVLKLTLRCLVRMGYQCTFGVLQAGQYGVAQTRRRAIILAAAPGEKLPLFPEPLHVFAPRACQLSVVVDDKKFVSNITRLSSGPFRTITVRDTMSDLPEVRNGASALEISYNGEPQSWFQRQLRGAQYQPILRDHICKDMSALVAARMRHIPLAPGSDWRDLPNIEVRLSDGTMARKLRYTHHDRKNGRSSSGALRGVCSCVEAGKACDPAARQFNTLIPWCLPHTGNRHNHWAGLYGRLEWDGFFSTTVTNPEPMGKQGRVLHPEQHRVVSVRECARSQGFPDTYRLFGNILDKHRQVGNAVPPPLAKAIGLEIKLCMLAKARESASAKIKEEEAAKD
LMPTP block: LMPTP phosphatase inhibitors, primary screen, biochemical, fluorescence intensity, uHTS; Low molecular weight phosphotyrosine protein phosphatase (Homo sapiens), P24666; recombinant LMPTP-A, OMFP fluorogenic substrate; inhibition, % at 20 µM; 0.22% of 360,000 active; AID 651560, 2012;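 active = compounds that cut the enzyme signal by at least half of the control window in the single-dose screen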;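 also: plate controls were DMSO wells with enzyme plus substrate for no effect and substrate without enzyme for full effect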
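Test system – LMPTP-A enzyme · Amount – LMPTP-A at 0.625 nM final in the reaction · Buffer or medium – Bis-Tris pH 6.0, DTT, detergent · Reagent – OMFP 400 µM · Doses – single 20 µM dose · Schedule – reaction 50 min, room temperature, dark · Detection – fluorescence intensity of OMFP turnover product · Evaluation – percent inhibition versus substrate-only and uninhibited controls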
Beacon interf DR: spectral interference with molecular beacon fluorescence, dose response, artefact control for DNMT1 inhibitor project, biochemical, fluorescent molecular beacon | shares compounds with DNMT1 inh | spectral interference counter-screen | IC50, µM | 200 tested, under 10 active | AID 602382, 2012; call rule not given here
DNMT1 confirm: DNMT1 methyltransferase inhibitor retest, confirmation, biochemical, molecular beacon, fluorescence, single concentration; 8% of 2,300 active; inhibition, % at 10 µM; shares compounds with DNMT1 inh; DNMT1 molecular beacon HinP1I cleavage;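 active = average inhibition of at least 30% in the single-concentration confirmation test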
DNMT1 interf: beacon fluorescence artifact counter-screen; shares compounds with DNMT1 inh; DNMT1 molecular beacon spectral interference counterscreen, fluorescence 485/520; activation (fluorescence interference), % at 10 µM; 1% of 2,300 active; AID 602387;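 active = activation of at least 30% at 10 µM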;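 also: DNMT1 catalytic domain with a HinP1I cleavage step and a FAM/dabcyl DNA beacon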
The depositor's hits bear a star; / = not tested or not shown. In the library only some 1.7% were active in any assay of this set; here they are far more common.

SMILES | STEP block | Scp1 inh | SUMO1 PPI mod | DNMT1 inh | LMPTP block | DNMT1 confirm | DNMT1 interf | others
COc1ccccc1N1CCN(C(=O)c2cccc(S(=O)(=O)N3c4ccccc4CC3C)c2)CC1 (configuration not stated) | 1 | 5 | 1 | -9 | 2 | / | /
CC(=O)N1CCSc2ccc(S(=O)(=O)NCc3ccc(F)cc3)cc21 | -2 | -9 | 0 | -5 | 0 | / | /
C=CCN(C(=O)c1csnn1)C(C(=O)NCc1ccc(F)cc1)c1ccccc1F (configuration not stated) | 1 | -10 | -5 | 54* | -1 | 2 | 5
O=C(Cn1cc(COc2ccc(Br)cc2[N+](=O)[O-])nn1)c1ccc(O)cc1 | 0 | -2 | -11 | 51* | 1 | 8 | -3
O=C(Nc1ccc(S(=O)(=O)Nc2nccs2)cc1)c1ccncc1 | -3 | / | -4 | 3 | -1 | / | /
CC(=O)c1ccc(NC(=O)CSc2nnc(-c3ccncc3)n2C2CC2)cc1 | -1 | -8 | 2 | 1 | 0 | / | /
COc1cc(/C=N/NC(=O)c2cc(-c3ccc4c(c3)OCO4)n[nH]2)ccc1O | -1 | -1 | 6 | 1 | 1 | / | /
COc1ccc(-c2nc(CCNC(=O)c3ccco3)cs2)cc1OC | -1 | 0 | -4 | 83* | 17 | 0 | 1
CCCC(=O)Nc1ccc(Cl)c(NC(=S)NC(=O)c2cc3ccccc3o2)c1 | 1 | -1 | 0 | 56* | -3 | 3 | 5
COc1cc(/C=C2\SC(=O)N(Cc3ccc(Cl)cc3)C2=O)cc([N+](=O)[O-])c1O | 65* | 59* | 105* | 89* | 51* | 19 | -11 | Beacon interf DR=>99
O=C(CSc1ccsc1[N+](=O)[O-])NCc1ccccc1 | 8 | 0 | -21 | -2 | 1 | / | /
CCCCCCNC(=O)O[C@H]1C[C@@H]2C(=O)N(c3ccccc3)C(=O)[C@@H]2[C@@H]2CN(S(=O)(=O)c3ccc(C)cc3)C[C@]12O | -5 | / | -2 | 76* | 1 | 3 | 3
O=C(CN1C(=O)NC(CCc2ccccc2)C1=O)Nc1cccc(Br)c1 (configuration not stated) | -3 | -15 | 9 | -8 | 1 | / | /
O=C(NC1CCC(CC2CCC(NC(=O)C(Cl)Cl)CC2)CC1)C(Cl)Cl (configuration not stated) | 4 | -5 | -7 | 63* | 8 | 1 | -2
COCCOC(=O)c1[nH]c2c(c1C)C(=O)CC(c1ccc(F)cc1)C2 (configuration not stated) | 0 | -7 | 1 | 0 | 0 | / | /
CCCCNC(=O)C1(C)CCCCN1C(=O)c1cccc(OC(F)(F)F)c1 (configuration not stated) | -2 | / | 0 | 4 | -1 | / | /
CCN(CC)c1ccc2cc(C=O)c(=O)oc2c1 | -46 | 19 | -37 | 71* | 5 | 39* | 59*
CCc1nc2ccc(C(=O)Nc3cccc(OCC(=O)N(C)C)c3)cn2c1N(C)Cc1ccc(N(C)C)cc1 | 12 | / | 6 | 2 | 3 | / | /
O=C(O)C1Oc2cc3ccccc3cc2O1 | 16 | 50 | 4 | 55* | 23 | 5 | 4
COCCN1C(=O)COc2ccccc2C1C(=O)NC(C)(C)C (configuration not stated) | / | / | 2 | / | -2 | / | /
Cc1cc(C)nc(Nc2ccc(Br)cc2C(=O)O)n1 | 1 | -9 | 5 | 55* | 0 | 3 | 6
COc1ccc(CN(C)CCCn2cnc3c(OCc4ccccc4)ncnc32)cc1OC | -1 | 0 | 5 | 2 | -1 | / | /
CN(CC(=O)Nc1ccccc1Cl)C(=O)COC(=O)c1ccc([N+](=O)[O-])s1 | 2 | 5 | 16 | 65* | -1 | -2 | -6
CC(C)[C@H](NC(=O)[C@@H]1CSC2c3ccccc3C(=O)N21)C(=O)NC1CCCCC1 (some centres not stated) | 1 | -3 | -4 | 3 | 0 | / | /
Cc1ccc(-n2ncc3c2CCCC3NC(=O)CCc2cnccn2)cc1C (configuration not stated) | 1 | -1 | 0 | 0 | -1 | / | /
SMILES | STEP block | Scp1 inh | SUMO1 PPI mod | DNMT1 inh | LMPTP block | DNMT1 confirm | DNMT1 interf | others
CC(C)(C)c1ccc(-c2csc(NC(=O)CN3C(=O)NC4(CCCCC4)C3=O)n2)cc1 | 6 | -17 | -1 | 54* | 1 | -1 | -2
Cc1cccn2c(=O)c3cc(C(=O)NCCC4=CCCCC4)n(C)c3nc12 | 2 | 22 | 3 | 59* | 2 | 0 | -7
Cc1nc(NC(=O)c2ccco2)sc1-c1csc(Nc2ccc(Cl)cc2Cl)n1 | 0 | -11 | 12 | 63* | 3 | 3 | 6
Cc1nn(CC(=O)N2CCN(Cc3ccccc3)CC2)c(=O)c2ccccc12 | -2 | -7 | -3 | -3 | 0 | / | /
Nn1c(SCC(=O)NCc2ccc3c(c2)OCO3)nnc1C(F)(F)F | -1 | -5 | 4 | -2 | -1 | / | /
CC(C)=CCC[C@H](C)C[C@@H]1CC2=C(C(=O)OC(C)(C)O2)[C@H](c2ccc(F)cc2)O1 | 6 | / | 3 | 9 | 4 | / | /
O=C(COC(=O)c1ccc(Br)o1)Nc1ncc([N+](=O)[O-])s1 | 1 | 18 | 4 | 71* | 3 | 19 | -4
Cc1cccc(C)c1OCc1cn(CC(=O)c2ccc(O)cc2)nn1 | 0 | 1 | 0 | 58* | -2 | 3 | -1
C=CCSC1=N/C(=C\c2cc(OC)c3c(c2)OCO3)C(=O)S1 | -2 | -6 | 3 | 74* | 10 | 17 | 9
O=C(N/N=C/c1cc(Br)c(O)c(Br)c1)c1cccc(C(F)(F)F)c1 | -2 | -4 | -1 | 74* | -1 | 3 | 2
O=C(NCCS(=O)(=O)NCc1ccccc1Cl)c1ccccc1 | -1 | -6 | -4 | -1 | -1 | / | /
Cc1ccc2cc3c(N)c4c(C)ccc(C)c4nc3nc2c1 | -7 | -7 | -13 | 72* | 5 | 25 | -8 | Beacon interf DR=>99
O=C(NCc1ccccc1C(F)(F)F)c1cccc2c1C(=O)c1ccc(N3CCOCC3)cc1S2(=O)=O | 0 | 0 | -2 | 62* | -2 | 7 | 8
